Usually IC50 stands for the midpoint of a concentration-inhibition curve. Higher therefore signals lower potency.

The text below walks through data of ChEMBL document CHEMBL1131607, “Synthesis of 7-arylmorphinans. Probing the "address" requirements for selectivity at opioid delta receptors” (J Med Chem, 1998).

The species entered for assay [1] is Cavia porcellus. Briefly: (§1) Compound was tested for opioid agonist activity in the electrically stimulated guinea pig ileal longitudinal muscle(GPI). Format: functional, Muscle tissue. An outline of the steps:
(§2)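 Electrically stimulated guinea pig ileal longitudinal muscle or mouse vas deferens, hydrochloride salts. Weak agonists tested at a single 1 μM concentration, reported as percent of maximal response (±SE). Full agonists run at four to six concentrations to give a concentration-response curve compared with a standard agonist in the same tissue. IC50 = agonist concentration giving half-maximal response; a negative value means enhanced twitch amplitude.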

The species entered for assay [2] is Mus musculus. Briefly: (§3) Compound was tested for opioid agonist activity in the electrically stimulated mouse vas deferens(MVD). Format: functional, organism-based. Put shortly: as §2
The target of assay [3] is Mu-type opioid receptor (Cavia porcellus) (UniProt P97266). Briefly: Compound was tested for opioid antagonist activity in the electrically stimulated GPI preparation, against morphine (Opioid receptor mu 1). Format: functional. An outline of the steps: (§4)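 Antagonism in electrically stimulated smooth muscle, hydrochloride salts. Test ligand 100 nM preincubated for 15 min before the standard agonist: DADLE (δ) in mouse vas deferens, morphine (μ) and ethylketazocine (κ) in guinea pig ileal longitudinal muscle. IC50 ratio = agonist IC50 with test compound / control agonist IC50. Ke (nM) = [antagonist]/(IC50 ratio − 1).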
Chain of Mu-type opioid receptor (Cavia porcellus) (P97266 whole entry): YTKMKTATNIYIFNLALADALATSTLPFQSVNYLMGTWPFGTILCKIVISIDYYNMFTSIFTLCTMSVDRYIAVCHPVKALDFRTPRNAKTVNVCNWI

Assay [4] concerns the target Kappa-type opioid receptor (Cavia porcellus) (UniProt P41144). Briefly: Antagonist activity against electrically stimulated guinea pig ileum Opioid receptor kappa 1. Format: functional, tissue-based. An outline of the steps:
as §4

Assay [5] is filed under the species Cavia porcellus. The assay is described as §1. The note with it: Muscle tissue. Format: functional, organism-based. An outline of the steps: as §2
For assay [6], the species on record is Mus musculus. The description is as §3. It is filed as functional. Put shortly:
as §2

Assay [7] addresses Delta-type opioid receptor (Mus musculus) (UniProt P32300). Briefly: Inhibition of [D-Ala2,D-Leu5]-enkephalin (DADLE) activity in the electrically stimulated mouse vas deferens. An outline of the steps:
as §4

Chain of Kappa-type opioid receptor (Cavia porcellus) (P41144 whole entry): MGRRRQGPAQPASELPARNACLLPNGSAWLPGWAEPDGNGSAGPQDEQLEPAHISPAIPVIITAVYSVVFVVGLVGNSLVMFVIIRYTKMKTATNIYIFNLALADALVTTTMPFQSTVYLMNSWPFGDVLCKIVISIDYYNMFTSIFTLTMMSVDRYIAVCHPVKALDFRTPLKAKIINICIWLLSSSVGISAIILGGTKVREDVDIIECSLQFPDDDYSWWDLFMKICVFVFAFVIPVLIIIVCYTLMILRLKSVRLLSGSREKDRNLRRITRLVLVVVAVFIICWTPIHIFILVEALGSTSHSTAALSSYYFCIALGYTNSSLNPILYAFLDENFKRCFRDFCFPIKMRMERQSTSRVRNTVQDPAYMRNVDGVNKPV
Chain of Delta-type opioid receptor (Mus musculus) (P32300 whole entry): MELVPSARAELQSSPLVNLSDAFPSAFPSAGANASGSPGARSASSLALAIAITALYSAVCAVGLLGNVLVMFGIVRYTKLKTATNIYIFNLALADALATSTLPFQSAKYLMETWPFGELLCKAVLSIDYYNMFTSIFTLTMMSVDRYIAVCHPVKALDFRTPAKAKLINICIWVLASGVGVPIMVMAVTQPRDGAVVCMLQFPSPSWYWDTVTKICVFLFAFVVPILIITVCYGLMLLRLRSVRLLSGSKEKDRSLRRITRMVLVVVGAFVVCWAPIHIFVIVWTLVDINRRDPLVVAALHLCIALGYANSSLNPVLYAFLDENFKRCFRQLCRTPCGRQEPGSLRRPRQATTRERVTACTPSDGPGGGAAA

`CN1CC[C@]23c4c5ccc(O)c4O[C@H]2[C@@H](O)[C@@H](c2ccccc2)CC3[C@H]1C5` (some centres not stated) gave a Max response in the assay filed under Cavia porcellus [1] of 23.2%. In the assay listed under Mus musculus [2], this molecule displayed an IC50 of 178 nM. For the same molecule, the IC50 ratio came out at 1.85 in assay [3] and 1.9 in assay [4].

Molecule `CC(=O)O[C@H]1[C@@H](c2ccccc2)CC2[C@H]3Cc4ccc(O)c5c4[C@@]2(CCN3C2CC2)[C@H]1O5` (some centres not stated) came in with a concentration for half-maximal inhibition (IC50) in the assay filed under Cavia porcellus [5] of 118 nM. Moreover, in the assay listed under Mus musculus [6], the Max response came out at 21.1%. The IC50 ratio in assay [7] was found to be 6.38.

For `O=C1[C@@H](c2ccccc2)C[C@H]2[C@H]3Cc4ccc(O)c5c4[C@@]2(CCN3C2CC2)[C@H]1O5`, the IC50 ratio in assay [7] was 17.6.

In the case of `CN1CC[C@]23c4c5ccc(O)c4O[C@H]2C(=O)C(c2ccccc2)(c2ccccc2)CC3[C@H]1C5` (some centres not stated), the Max response in the assay filed under Cavia porcellus [1] is listed as 9.7%; in the assay filed under Mus musculus [6] it was 5.4%. For the same molecule, the IC50 ratio came out at 2.34 in assay [7], 1.69 in assay [3] and 1.01 in assay [4].

Regarding `Oc1ccc2c3c1O[C@H]1[C@@H](O)[C@@H](c4ccccc4)CC4[C@@H](C2)N(C2CC2)CC[C@@]341` (some centres not stated), the IC50 ratio in assay [7] is 3.03.

Consider `CC(=O)O[C@H]1[C@@H](c2ccccc2)CC2[C@H]3Cc4ccc(O)c5c4[C@@]2(CCN3C)[C@H]1O5` (some centres not stated), for which the results for the Max response in the assay listed under Cavia porcellus [1] and in the assay listed under Mus musculus [6] were 24% and 34.3%, respectively. In addition, the results for the IC50 ratio in assay [7], in assay [3] and in assay [4] were 1.02, 0.9 and 1.08, respectively.

As for `CN1CC[C@]23c4c5ccc(O)c4O[C@H]2C(=O)[C@@H](c2ccccc2)C[C@H]3[C@H]1C5`, the Max response in the assay listed under Cavia porcellus [1] is 53.9%; in the assay listed under Mus musculus [6], 29.2%. In addition, the IC50 ratio worked out at 0.97 in assay [7], 1.05 in assay [3] and 0.75 in assay [4].

Turning to `CN1CC[C@]23c4c5ccc(O)c4O[C@H]2[C@@H](O)[C@@H](c2ccc(Br)cc2)CC3[C@H]1C5` (some centres not stated), the Max response was 10% in the assay filed under Cavia porcellus [1] and 15.2% in the assay listed under Mus musculus [6]. Moreover, the IC50 ratio in assay [7] came to 1.17; in assay [3], 1.2; in assay [4], 1.76.

On to `CN1CC[C@]23c4c5ccc(O)c4O[C@H]2[C@@H](O)[C@@H](c2cccc([N+](=O)[O-])c2)CC3[C@H]1C5` (some centres not stated), for which the Max response in the assay filed under Cavia porcellus [1] is given as 49.3%; in the assay filed under Mus musculus [6] it was 56.1%. The IC50 ratio came out at 0.99 in assay [7], 0.34 in assay [3] and 1.05 in assay [4].

As for `O=[N+]([O-])c1cccc([C@H]2CC3[C@H]4Cc5ccc(O)c6c5[C@@]3(CCN4C3CC3)[C@@H](O6)[C@H]2O)c1` (some centres not stated), the IC50 ratio in assay [7] was 4.17.

For the molecule `Oc1ccc2c3c1O[C@H]1c4[nH]c5ccccc5c4C[C@@]4(O)[C@@H](C2)N(CC2CC2)CC[C@]314` [NALTRINDOLE], the Ke is on record as 29 nM in the assay listed under Cavia porcellus [1] and 0.13 nM in the assay filed under Mus musculus [6].
